Results: ChEMBL document CHEMBL1126602, “L-beta-(2S,4S)- and L-alpha-(2S,4R)-dioxolanyl nucleosides as potential anti-HIV agents: asymmetric synthesis and structure-activity relationships” (J Med Chem, 1993)

Legend:
[1] = test system: Human immunodeficiency virus 1; test: Effective concentration against HIV-1 strain LAV in human peripheral blood mononuclear (PBM) cells.; type: functional, organism-based
Outline: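 Mitogen-stimulated human PBM cells infected with HIV-1 LAV at MOI 0.1 (set by limiting dilution in PBM cells). Compounds were added about 45 min after infection, diluted in medium from 40 mM DMSO stocks (final DMSO below 0.25%). Read-out was supernatant reverse transcriptase (RT) level. EC50 was taken from a median effect plot of dose-effect data.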

[2] = Cytotoxicity against uninfected PHA-stimulated peripheral blood mononuclear (PBM) cells; type: cell-based; conditions: Homo sapiens
Outline: (§1)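 Uninfected cells were cultured with or without drug: PHA-stimulated human PBM cells for 6 days, Vero cells for 3 days, CEM cells for 6 days. Cells were then counted with trypan blue. Compounds came from 40 mM DMSO stocks diluted in medium (final DMSO below 0.25%). IC50 was derived from a median effect plot.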

[3] = test system: CCRF-CEM; test: Effective concentration for inhibition of virus production in human CEM cells; type: functional, cell-based
[4] = test system: CCRF-CEM; test: Cytotoxicity against uninfected PHA-stimulated CEM cells; type: cell-based; conditions: Homo sapiens; outline: as §1
[5] = test system: Vero; test: Cytotoxic effect against vero cells.; type: cell-based; conditions: Chlorocebus sabaeus; outline: as §1

SMILES | EC50 [1] [µM] | EC50 [3] [µM] | IC50 [2] [µM] | IC50 [4] [µM] | IC50 [5] [µM]
Nc1ccn([C@H]2CO[C@@H](CO)O2)c(=O)n1 | 0.016 | 0.009 | 62 | 12.8 | –
Nc1ccn([C@H]2CO[C@H](CO)O2)c(=O)n1 | 1.3 | – | > 10 | – | 16.8
Nc1ccn([C@@H]2CO[C@H](CO)O2)c(=O)n1 [TROXACITABINE] | 0.002 | – | > 10 | – | 0.1
Nc1nc(O)c2ncn([C@@H]3CO[C@H](CO)O3)c2n1 | 17.5 | – | > 100 | – | > 100
Cc1cn([C@H]2C[C@H](N=[N+]=[N-])[C@@H](CO)O2)c(=O)[nH]c1=O [ZIDOVUDINE] | – | – | > 100 | – | –
Nc1nc(O)c2ncn([C@H]3CO[C@H](CO)O3)c2n1 | 102 | – | > 100 | – | > 100

Now from value to molecule, other results behind:

EC50 [1] [µM] | EC50 [3] [µM] | SMILES | IC50 [2] [µM] | IC50 [4] [µM] | IC50 [5] [µM]
0.014 | – | Nc1nc(N)c2ncn([C@@H]3CO[C@H](CO)O3)c2n1 | – | – | –
34.7 | – | Nc1nc(Cl)nc2c1ncn2[C@@H]1CO[C@H](CO)O1 | – | – | –
1.27 | – | Nc1nc(Cl)nc2c1ncn2[C@H]1CO[C@H](CO)O1 | – | – | –
42.1 | – | Nc1nc(N)c2ncn([C@H]3CO[C@H](CO)O3)c2n1 | – | – | –
